From ChEMBL document CHEMBL5356992, “New nitazoxanide derivatives: design, synthesis, biological evaluation, and molecular docking studies as antibacterial and antimycobacterial agents” (RSC Med Chem, 2023)
In brackets after ≈: the same amount, converted by molar mass.

Key:
Klebsiella pneumoniae [1] = assay: Antibacterial activity against Klebsiella pneumoniae ATCC 10031 by broth microdilution method; format: functional
Summary of the method: (§1)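 CLSI broth microdilution on wild-type strains. E. coli ATCC 8739, P. aeruginosa ATCC 27853 and K. pneumoniae ATCC 10031 served as Gram-negatives. S. aureus ATCC 6538 and E. faecalis ATCC 19433 served as Gram-positives. H. pylori ATCC 700392 was tested as the […]. Ciprofloxacin was the reference drug. MIC is given in μM as the mean of three experiments.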

Klebsiella pneumoniae [2] = assay: Potency index, ratio of nitazoxanide MIC to test compound MIC for antibacterial activity against Klebsiella pneumoniae ATCC 10031; format: functional
Escherichia coli [3] = assay: Antibacterial activity against Escherichia coli ATCC 8739 by broth microdilution method; format: functional; summary of the method: as §1
Escherichia coli [4] = assay: Potency index, ratio of nitazoxanide MIC to test compound MIC for antibacterial activity against Escherichia coli ATCC 8739; format: functional
Staphylococcus aureus [5] = assay: Antibacterial activity against Staphylococcus aureus ATCC 6538 by broth microdilution method; format: functional; summary of the method: as §1
Pseudomonas aeruginosa [6] = assay: Antibacterial activity against Pseudomonas aeruginosa ATCC 27853 by broth microdilution method; format: functional; summary of the method: as §1
[7] = test system: Mycobacterium tuberculosis; assay: Antimycobacterial activity against Mycobacterium tuberculosis H37Rv incubated for 7 days by alamar blue assay; format: functional; conditions: 168 h, time 7 day
Summary of the method: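 Two-fold serial dilutions in 7H9-S, with growth and sterile controls, incubated at 37 °C for 7 days. Alamar Blue then added and incubated overnight. MIC is the lowest concentration preventing the blue-to-pink change. Means of three experiments.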

Helicobacter pylori = assay: Antibacterial activity against Helicobacter pylori ATCC 700392 by broth microdilution method; format: functional; summary of the method: as §1
Enterococcus faecalis [8] = assay: Antibacterial activity against Enterococcus faecalis ATCC 19433 by broth microdilution method; format: functional; summary of the method: as §1
[9] = Selectivity index, ratio of cytotoxicity against mouse RAW264.7 cells to MIC for Mycobacterium tuberculosis H37Rv; format: toxicity, cell-based; conditions: read-out: Selectivity Index
Summary of the method: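 SI is cytotoxicity divided by the MABA MIC (μg mL⁻¹) against H37Rv. For cytotoxicity, RAW 264.7 cells were grown in RPMI with 10% FBS and penicillin/streptomycin. About 5000 cells per well were seeded on poly-L-lysine plates and held 24 h at 37 °C, 5% CO2. Compounds were added at 25 μg mL⁻¹ for 48 h, then MTT (0.5 mg mL⁻¹) for 3 h. Formazan was read at 595/625 nm and reported as % inhibition.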

RAW264.7 = assay: Cytotoxicity against mouse RAW264.7 cells at 25 ug/ml incubated for 48 hrs by MTT assay; format: toxicity, cell-based; conditions: raw264.7, 48 h, at 25 µg/mL
Summary of the method: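 RAW 264.7 mouse macrophages were grown in RPMI with 10% FBS plus penicillin/streptomycin to 80–90% confluency. About 5000 cells/well were seeded on poly-L-lysine-coated plates and held 24 h at 37 °C, 5% CO2. Compound was added at 25 μg mL−1 for 48 h at 37 °C. MTT (0.5 mg mL−1) was added for 3 h, and formazan was read at 595 and 625 nm. Result is % inhibition.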

Pseudomonas aeruginosa [10] = assay: Potency index, ratio of nitazoxanide MIC to test compound MIC for antibacterial activity against Pseudomonas aeruginosa ATCC 27853; format: functional
Staphylococcus aureus [11] = assay: Potency index, ratio of nitazoxanide MIC to test compound MIC for antibacterial activity against Staphylococcus aureus ATCC 6538; format: functional
Enterococcus faecalis [12] = assay: Potency index, ratio of nitazoxanide MIC to test compound MIC for antibacterial activity against Enterococcus faecalis ATCC 19433; format: functional
[13] = test system: Mycobacterium tuberculosis; assay: Potency index, ratio of nitazoxanide MIC to test compound MIC for antitubercular activity against Mycobacterium tuberculosis H37Rv; format: functional
[14] = test system: Mycobacterium tuberculosis; assay: Potency index, ratio of ethambutol MIC to test compound MIC for antitubercular activity against Mycobacterium tuberculosis H37Rv; format: functional

Compound	MIC (Klebsiella pneumoniae [1]) [µM]	Ratio (Klebsiella pneumoniae [2])	MIC (Escherichia coli [3]) [µM]	Ratio (Escherichia coli [4])	MIC (Staphylococcus aureus [5]) [µM]	MIC (Pseudomonas aeruginosa [6]) [µM]	MIC [7] [µg/mL]	MIC (Helicobacter pylori) [µM]	MIC (Enterococcus faecalis [8]) [µM]	selectivity ratio [9]	Cell growth inhibition (RAW264.7) [%]	Ratio (Pseudomonas aeruginosa [10])	Ratio (Staphylococcus aureus [11])	Ratio (Enterococcus faecalis [12])	Ratio [13]	Ratio [14]
COC(=O)c1cn(-c2ccc(C(=O)Nc3ncc([N+](=O)[O-])s3)c(O)c2)nn1	5.12 (≈ 2 µg/mL)	<=20	3.84 (≈ 1.5 µg/mL)	20	10.2 (≈ 4 µg/mL)	15.4 (≈ 6 µg/mL)	> 25	3.84 (≈ 1.5 µg/mL)								
Cc1ccc(-c2cn(-c3ccc(C(=O)Nc4ncc([N+](=O)[O-])s4)c(O)c3)nn2)cc1			7.1 (≈ 3 µg/mL)		1210 (≈ 512 µg/mL)	303 (≈ 128 µg/mL)	25 (≈ 59.2 µM)	5.91 (≈ 2.5 µg/mL)	75.8 (≈ 32 µg/mL)	1	27.6					
O=C(Nc1ncc([N+](=O)[O-])s1)c1ccccc1O [TIZOXANIDE]	241 (≈ 64 µg/mL)		181 (≈ 48 µg/mL)		151 (≈ 40 µg/mL)	362 (≈ 96 µg/mL)		11.3 (≈ 3 µg/mL)	136 (≈ 36 µg/mL)							
COc1ccc2c(c1)C(=O)C(=O)N2Cc1cn(-c2ccc(C(=O)Nc3ncc([N+](=O)[O-])s3)c(O)c2)nn1	491 (≈ 256 µg/mL)		15.3 (≈ 8 µg/mL)		92 (≈ 48 µg/mL)		> 25	9.58 (≈ 5 µg/mL)	184 (≈ 96 µg/mL)							
CC(=O)Oc1ccccc1C(=O)Nc1ncc([N+](=O)[O-])s1 [NITAZOXANIDE]	182 (≈ 56 µg/mL)		104 (≈ 32 µg/mL)		104 (≈ 32 µg/mL)	417 (≈ 128 µg/mL)		13 (≈ 4 µg/mL)	156 (≈ 48 µg/mL)	4	20.65					
CC[C@@H](CO)NCCN[C@@H](CC)CO [ETHAMBUTOL]							1.56 (≈ 7.64 µM)									
O=C(Nc1ncc([N+](=O)[O-])s1)c1ccc(-n2cc(CN3CCCC3)nn2)cc1O	12 (≈ 5 µg/mL)		6.01 (≈ 2.5 µg/mL)		3.61 (≈ 1.5 µg/mL)	7.22 (≈ 3 µg/mL)	> 25	19.2 (≈ 8 µg/mL)				>50	25			
O=C(O)c1cn(-c2ccc(C(=O)Nc3ncc([N+](=O)[O-])s3)c(O)c2)nn1	15.9 (≈ 6 µg/mL)		6.64 (≈ 2.5 µg/mL)		85 (≈ 32 µg/mL)	10.6 (≈ 4 µg/mL)	25 (≈ 66.4 µM)	21.2 (≈ 8 µg/mL)		1	27.5					
O=C(Nc1ncc([N+](=O)[O-])s1)c1ccc(-n2cc(CO)nn2)cc1O	88.3 (≈ 32 µg/mL)					353 (≈ 128 µg/mL)	> 25	44.1 (≈ 16 µg/mL)	132 (≈ 48 µg/mL)							
O=C(Nc1ncc([N+](=O)[O-])s1)c1ccc(-n2cc(CN3C(=O)C(=O)c4cc(F)ccc43)nn2)cc1O					15.7 (≈ 8 µg/mL)	7.85 (≈ 4 µg/mL)	> 25	3.92 (≈ 2 µg/mL)	4.9 (≈ 2.5 µg/mL)			>50		25		
NNC(=O)c1ccncc1 [ISONIAZID]							0.05 (≈ 0.365 µM)									
O=C(Nc1ncc([N+](=O)[O-])s1)c1ccc(-n2cc(CN3C(=O)C(=O)c4cc(Cl)ccc43)nn2)cc1O	60.9 (≈ 32 µg/mL)		487 (≈ 256 µg/mL)				> 25	4.75 (≈ 2.5 µg/mL)								
[N-]=[N+]=Nc1ccc(C(=O)Nc2ncc([N+](=O)[O-])s2)c(O)c1	313 (≈ 96 µg/mL)		4.89 (≈ 1.5 µg/mL)	20	9.79 (≈ 3 µg/mL)		3.12 (≈ 10.2 µM)	104 (≈ 32 µg/mL)	26.1 (≈ 8 µg/mL)	8	28.53					
O=C(Nc1ncc([N+](=O)[O-])s1)c1ccc(-n2cc(CN3C(=O)C(=O)c4ccccc43)nn2)cc1O					32.5 (≈ 16 µg/mL)	16.3 (≈ 8 µg/mL)	> 25	130 (≈ 64 µg/mL)	4.06 (≈ 2 µg/mL)					25		
O=C(Nc1ncc([N+](=O)[O-])s1)c1ccc(-n2cc(CN3C(=O)C(=O)c4cc(Br)ccc43)nn2)cc1O	4.38 (≈ 2.5 µg/mL)	<=20	21 (≈ 12 µg/mL)		0.87 (≈ 0.496 µg/mL)	5.26 (≈ 3 µg/mL)	> 25	3.5 (≈ 2 µg/mL)	8.76 (≈ 5 µg/mL)			>50	25			
O=C(Nc1ncc([N+](=O)[O-])s1)c1ccc(-n2cc(CN3CCOCC3)nn2)cc1O	18.5 (≈ 8 µg/mL)		1190 (≈ 512 µg/mL)		6.95 (≈ 3 µg/mL)	148 (≈ 64 µg/mL)	> 25	9.27 (≈ 4 µg/mL)					25			
CN1CCN(Cc2cn(-c3ccc(C(=O)Nc4ncc([N+](=O)[O-])s4)c(O)c3)nn2)CC1	8.99 (≈ 4 µg/mL)	<=20			4.49 (≈ 2 µg/mL)	144 (≈ 64 µg/mL)	> 25	6.74 (≈ 3 µg/mL)					25			
O=C(Nc1ncc([N+](=O)[O-])s1)c1ccc(-n2cc(CN3CCCCC3)nn2)cc1O	1190 (≈ 512 µg/mL)		74.5 (≈ 32 µg/mL)		9.31 (≈ 4 µg/mL)		> 25	1.74 (≈ 0.747 µg/mL)	27.9 (≈ 12 µg/mL)							
O=C(Nc1ncc([N+](=O)[O-])s1)c1ccc(-n2cc(CSc3nc4ccccc4s3)nn2)cc1O	23.4 (≈ 12 µg/mL)		3.9 (≈ 2 µg/mL)	20	3.9 (≈ 2 µg/mL)	31.3 (≈ 16 µg/mL)	> 25	15.6 (≈ 8 µg/mL)					25			
Cc1ccc2c(c1)C(=O)C(=O)N2Cc1cn(-c2ccc(C(=O)Nc3ncc([N+](=O)[O-])s3)c(O)c2)nn1	3.95 (≈ 2 µg/mL)	<=20	1.48 (≈ 0.748 µg/mL)	20	506 (≈ 256 µg/mL)	7.91 (≈ 4 µg/mL)	> 25	2.96 (≈ 1.5 µg/mL)	5.93 (≈ 3 µg/mL)					25		
CO[C@H]1/C=C/O[C@@]2(C)Oc3c(C)c(O)c4c(O)c(c(/C=N/N5CCN(C)CC5)c(O)c4c3C2=O)NC(=O)/C(C)=C\C=C\[C@H](C)[C@H](O)[C@@H](C)[C@@H](O)[C@@H](C)[C@H](OC(C)=O)[C@@H]1C [RIFAMPIN]							0.1 (≈ 0.122 µM)									
O=C(Nc1ncc([N+](=O)[O-])s1)c1ccc(-n2cc(CN3CCN(c4ccccc4)CC3)nn2)cc1O	253 (≈ 128 µg/mL)		11.8 (≈ 6 µg/mL)		505 (≈ 256 µg/mL)	2.96 (≈ 1.5 µg/mL)	> 25	31.6 (≈ 16 µg/mL)	1.97 (≈ 0.998 µg/mL)			>50		25		
CC(=O)Oc1cc(N=[N+]=[N-])ccc1C(=O)Nc1ncc([N+](=O)[O-])s1	34.5 (≈ 12 µg/mL)		8.61 (≈ 3 µg/mL)		11.5 (≈ 4 µg/mL)	91.9 (≈ 32 µg/mL)	1.56 (≈ 4.48 µM)	11.5 (≈ 4 µg/mL)	2.15 (≈ 0.749 µg/mL)	16	17.54			25	5	1.7
O=C(Nc1ncc([N+](=O)[O-])s1)c1ccc(-n2cc(-c3ccccc3)nn2)cc1O	39.2 (≈ 16 µg/mL)				29.4 (≈ 12 µg/mL)		> 25	14.7 (≈ 6 µg/mL)	19.6 (≈ 8 µg/mL)							
O=C(O)c1cn(C2CC2)c2cc(N3CCNCC3)c(F)cc2c1=O [CIPROFLOXACIN]	9.05 (≈ 3 µg/mL)		0.3 (≈ 0.0994 µg/mL)		3.01 (≈ 0.997 µg/mL)	4.53 (≈ 1.5 µg/mL)		1.5 (≈ 0.497 µg/mL)	6.03 (≈ 2 µg/mL)							
